# Reference: ChEMBL document CHEMBL5696444 (Nat Commun, 2017)
# Columns and labels:
# [1] = test system: HCT-116; assay: Induction of apoptosis in human HCT-116 cells assessed as viable cells at 10 uM incubated for > 6 hrs by annexin V/PI staining based analysis (Rvb=90.04%); assay type: functional; conditions: read-out: Activity
# [2] = biological target: Dual specificity tyrosine-phosphorylation-regulated kinase 1B (Homo sapiens, UniProt Q9Y463); assay: Inhibition of DYRK1B (unknown origin) at 1110 nM in the presence of ATP by Kinome scan method relative to control; conditions: time > 6.0 hrs
# [3] = biological target: Dual specificity tyrosine-phosphorylation-regulated kinase 3 (Homo sapiens) (UniProt O43781); assay: Inhibition of DYRK3 (unknown origin) at 1110 nM in the presence of ATP by Kinome scan method relative to control; conditions: time > 6.0 hrs
# [4] = biological target: Cyclin-dependent kinase 1/cyclin B1 (Homo sapiens) (UniProt P06493+P14635); assay: Inhibition of CDK1/cyclin B (unknown origin) at 100 nM in the presence of ATP by Kinome scan method relative to control; assay type: protein-complex assay
# [5] = biological target: Cyclin-dependent kinase 5/CDK5 activator 1 (Homo sapiens) (UniProt Q00535+Q15078); assay: Inhibition of CDK5/p35 (unknown origin) at 1000 nM in the presence of ATP by Kinome scan method relative to control; assay type: protein-complex assay
# [6] = biological target: Casein kinase I isoform alpha (Homo sapiens) (UniProt P48729); assay: Inhibition of CSNK1A1 (unknown origin) at 1000 nM in the presence of ATP by Kinome scan method relative to control
# [7] = biological target: Ephrin type-A receptor 2 (Homo sapiens) (UniProt P29317); assay: Inhibition of EPHA2 (unknown origin) at 100 nM in the presence of ATP by Kinome scan method relative to control
# [8] = biological target: Fibroblast growth factor receptor 1 (Homo sapiens) (UniProt P11362); assay: Inhibition of FGFR1 (unknown origin) at 100 nM in the presence of ATP by Kinome scan method relative to control
# [9] = biological target: Homeodomain-interacting protein kinase 2 (Homo sapiens) (UniProt Q9H2X6); assay: Inhibition of HIPK2 (unknown origin) at 1000 nM in the presence of ATP by Kinome scan method relative to control
# [10] = biological target: Tyrosine-protein kinase JAK2 (Homo sapiens) (UniProt O60674); assay: Inhibition of JAK2 (unknown origin) at 100 nM in the presence of ATP by Kinome scan method relative to control
# [11] = biological target: Mitogen-activated protein kinase 11 (Homo sapiens) (UniProt Q15759); assay: Inhibition of MAPK11 (unknown origin) at 1000 nM in the presence of ATP by Kinome scan method relative to control
# [12] = biological target: Mitogen-activated protein kinase 11 (Homo sapiens) (UniProt Q15759); assay: Inhibition of MAPK11 (unknown origin) at 100 nM in the presence of ATP by Kinome scan method relative to control
# [13] = biological target: Mitogen-activated protein kinase 9 (Homo sapiens) (UniProt P45984); assay: Inhibition of MAPK9 (unknown origin) at 1000 nM in the presence of ATP by Kinome scan method relative to control
# [14] = biological target: Serine/threonine-protein kinase Nek1 (Homo sapiens) (UniProt Q96PY6); assay: Inhibition of NEK1 (unknown origin) at 1000 nM in the presence of ATP by Kinome scan method relative to control
# [15] = biological target: Serine/threonine-protein kinase Nek2 (Homo sapiens) (UniProt P51955); assay: Inhibition of NEK2 (unknown origin) at 100 nM in the presence of ATP by Kinome scan method relative to control
# [16] = biological target: cAMP-dependent protein kinase catalytic subunit alpha (Homo sapiens) (UniProt P17612); assay: Inhibition of PRKACA (unknown origin) at 100 nM in the presence of ATP by Kinome scan method relative to control
# [17] = biological target: Protein kinase C alpha type (Homo sapiens) (UniProt P17252); assay: Inhibition of PRKCA (unknown origin) at 1000 nM in the presence of ATP by Kinome scan method relative to control
# [18] = biological target: Angiopoietin-1 receptor (Homo sapiens) (UniProt Q02763); assay: Inhibition of TEK (unknown origin) at 100 nM in the presence of ATP by Kinome scan method relative to control
# [19] = test system: HCT-116; assay: Induction of cell cycle arrest in human HCT-116 cells assessed as G2/M phase at 0.5 uM incubated for 6 hrs by flow cytometry analysis (Rvb=25.8%); assay type: functional
# [20] = test system: HCT-116; assay: Induction of cell cycle arrest in human HCT-116 cells assessed as G0/G1 phase at 5 uM incubated for 6 hrs by flow cytometry analysis (Rvb=35.0%); assay type: functional
# [21] = test system: HCT-116; assay: Induction of cell cycle arrest in human HCT-116 cells assessed as G0/G1 phase at 10 uM incubated for 6 hrs by flow cytometry analysis (Rvb=35.0%); assay type: functional
# [22] = test system: HCT-116; assay: Induction of cell cycle arrest in human HCT-116 cells assessed as sub G0/G1 phase at 0.1 uM incubated for 24 hrs by flow cytometry analysis (Rvb=2.5%); assay type: functional
# [23] = test system: HCT-116; assay: Induction of cell cycle arrest in human HCT-116 cells assessed as G0/G1 phase at 0.5 uM incubated for 24 hrs by flow cytometry analysis (Rvb=35.7%); assay type: functional
# [24] = test system: HCT-116; assay: Induction of cell cycle arrest in human HCT-116 cells assessed as G2/M phase at 0.5 uM incubated for 24 hrs by flow cytometry analysis (Rvb=17.9%); assay type: functional
# [25] = test system: HCT-116; assay: Induction of cell cycle arrest in human HCT-116 cells assessed as sub G0/G1 phase at 1 uM incubated for 24 hrs by flow cytometry analysis (Rvb=2.5%); assay type: functional
# [26] = test system: HCT-116; assay: Induction of cell cycle arrest in human HCT-116 cells assessed as sub G0/G1 phase at 5 uM incubated for 24 hrs by flow cytometry analysis (Rvb=2.5%); assay type: functional
# [27] = test system: HCT-116; assay: Induction of cell cycle arrest in human HCT-116 cells assessed as sub G0/G1 phase at 10 uM incubated for 24 hrs by flow cytometry analysis (Rvb=2.5%); assay type: functional
# [28] = test system: HCT-116; assay: Induction of cell cycle arrest in human HCT-116 cells assessed as G2/M phase at 10 uM incubated for 24 hrs by flow cytometry analysis (Rvb=17.9%); assay type: functional
# [29] = test system: HCT-116; assay: Induction of cell cycle arrest in human HCT-116 cells assessed as S phase at 10 uM incubated for 24 hrs by flow cytometry analysis (Rvb=46.4%); assay type: functional
# [30] = Stability of compound in tissue culture medium assessed as remaining parent compound at 5.38 uM incubated for 24 hrs; assay type: physicochemical; conditions: read-out: Stability
# [31] = biological target: Dual specificity protein kinase CLK1 (Homo sapiens) (UniProt P49759); assay: Inhibition of CLK (unknown origin) in human HCT-116 cells assessed as induction in alternative splicing effect in S6K skipped exon incubated for 6 hrs by RT-PCR analysis; assay type: cell-based; conditions: dose 0.2-5 µM
# Outline: (§1)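 Cells exposed to graded T3 concentrations for 6 h (chosen to avoid cytotoxicity), with a DMSO vehicle control. Total RNA was reverse-transcribed with oligo-dT primers. Targeted splice or conjoined-gene products were quantified by real-time qPCR or by targeted next-generation sequencing. Conjoined-gene isoform expression was normalized to a sequenced housekeeping gene.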
# [32] = biological target: Dual specificity protein kinase CLK1 (Homo sapiens) (UniProt P49759); assay: Inhibition of CLK (unknown origin) in human 184-hTERT cells assessed as induction in alternative splicing effect in RBM25-PSEN1 level incubated for 6 hrs by RT-PCR analysis; assay type: cell-based; conditions: dose 0.2-5 µM; outline: as §1
# Chain of Mitogen-activated protein kinase 11 (Homo sapiens) (Q15759 whole entry): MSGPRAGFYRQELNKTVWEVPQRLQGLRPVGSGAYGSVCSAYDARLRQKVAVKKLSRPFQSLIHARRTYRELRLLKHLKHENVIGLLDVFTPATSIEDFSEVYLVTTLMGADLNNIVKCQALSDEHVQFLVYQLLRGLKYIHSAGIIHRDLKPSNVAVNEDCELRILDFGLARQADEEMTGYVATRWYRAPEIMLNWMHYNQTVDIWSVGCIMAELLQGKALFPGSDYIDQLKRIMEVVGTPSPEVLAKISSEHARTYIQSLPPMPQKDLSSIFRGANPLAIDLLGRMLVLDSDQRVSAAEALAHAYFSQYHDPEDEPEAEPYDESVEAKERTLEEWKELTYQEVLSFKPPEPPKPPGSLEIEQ
# Chain of Dual specificity protein kinase CLK1 (Homo sapiens) (P49759 whole entry, looked up, canonical isoform): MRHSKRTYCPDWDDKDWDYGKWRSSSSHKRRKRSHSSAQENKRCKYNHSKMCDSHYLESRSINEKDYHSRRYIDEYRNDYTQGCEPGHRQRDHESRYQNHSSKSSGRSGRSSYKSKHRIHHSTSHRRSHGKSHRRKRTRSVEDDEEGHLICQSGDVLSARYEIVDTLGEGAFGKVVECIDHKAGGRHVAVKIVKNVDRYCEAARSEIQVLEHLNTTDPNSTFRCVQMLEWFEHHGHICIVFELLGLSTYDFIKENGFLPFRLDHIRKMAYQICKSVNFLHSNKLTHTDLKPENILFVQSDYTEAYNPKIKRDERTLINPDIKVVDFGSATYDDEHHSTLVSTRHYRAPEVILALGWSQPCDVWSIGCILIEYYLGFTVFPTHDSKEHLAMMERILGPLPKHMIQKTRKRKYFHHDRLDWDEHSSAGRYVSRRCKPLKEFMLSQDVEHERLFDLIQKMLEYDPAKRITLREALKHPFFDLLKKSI
# Chain of Cyclin-dependent kinase 5/CDK5 activator 1 (Homo sapiens) (Q00535 whole entry, canonical isoform): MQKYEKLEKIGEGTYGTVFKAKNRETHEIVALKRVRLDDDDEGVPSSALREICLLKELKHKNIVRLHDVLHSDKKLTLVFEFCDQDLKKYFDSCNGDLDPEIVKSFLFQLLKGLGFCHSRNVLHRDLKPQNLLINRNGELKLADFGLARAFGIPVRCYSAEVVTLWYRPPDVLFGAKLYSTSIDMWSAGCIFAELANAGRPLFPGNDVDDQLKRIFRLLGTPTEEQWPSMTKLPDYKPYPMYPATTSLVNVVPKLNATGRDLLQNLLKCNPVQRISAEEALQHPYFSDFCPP
# Chain of Cyclin-dependent kinase 5/CDK5 activator 1 (Homo sapiens) (Q15078 99-307 partner limits assumed): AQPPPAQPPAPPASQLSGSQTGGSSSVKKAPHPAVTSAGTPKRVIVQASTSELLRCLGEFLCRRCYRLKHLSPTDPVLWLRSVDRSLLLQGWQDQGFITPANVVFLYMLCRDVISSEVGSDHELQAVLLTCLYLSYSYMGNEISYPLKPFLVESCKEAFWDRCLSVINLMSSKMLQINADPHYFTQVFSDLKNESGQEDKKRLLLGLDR
# Chain of Angiopoietin-1 receptor (Homo sapiens) (Q02763 whole entry): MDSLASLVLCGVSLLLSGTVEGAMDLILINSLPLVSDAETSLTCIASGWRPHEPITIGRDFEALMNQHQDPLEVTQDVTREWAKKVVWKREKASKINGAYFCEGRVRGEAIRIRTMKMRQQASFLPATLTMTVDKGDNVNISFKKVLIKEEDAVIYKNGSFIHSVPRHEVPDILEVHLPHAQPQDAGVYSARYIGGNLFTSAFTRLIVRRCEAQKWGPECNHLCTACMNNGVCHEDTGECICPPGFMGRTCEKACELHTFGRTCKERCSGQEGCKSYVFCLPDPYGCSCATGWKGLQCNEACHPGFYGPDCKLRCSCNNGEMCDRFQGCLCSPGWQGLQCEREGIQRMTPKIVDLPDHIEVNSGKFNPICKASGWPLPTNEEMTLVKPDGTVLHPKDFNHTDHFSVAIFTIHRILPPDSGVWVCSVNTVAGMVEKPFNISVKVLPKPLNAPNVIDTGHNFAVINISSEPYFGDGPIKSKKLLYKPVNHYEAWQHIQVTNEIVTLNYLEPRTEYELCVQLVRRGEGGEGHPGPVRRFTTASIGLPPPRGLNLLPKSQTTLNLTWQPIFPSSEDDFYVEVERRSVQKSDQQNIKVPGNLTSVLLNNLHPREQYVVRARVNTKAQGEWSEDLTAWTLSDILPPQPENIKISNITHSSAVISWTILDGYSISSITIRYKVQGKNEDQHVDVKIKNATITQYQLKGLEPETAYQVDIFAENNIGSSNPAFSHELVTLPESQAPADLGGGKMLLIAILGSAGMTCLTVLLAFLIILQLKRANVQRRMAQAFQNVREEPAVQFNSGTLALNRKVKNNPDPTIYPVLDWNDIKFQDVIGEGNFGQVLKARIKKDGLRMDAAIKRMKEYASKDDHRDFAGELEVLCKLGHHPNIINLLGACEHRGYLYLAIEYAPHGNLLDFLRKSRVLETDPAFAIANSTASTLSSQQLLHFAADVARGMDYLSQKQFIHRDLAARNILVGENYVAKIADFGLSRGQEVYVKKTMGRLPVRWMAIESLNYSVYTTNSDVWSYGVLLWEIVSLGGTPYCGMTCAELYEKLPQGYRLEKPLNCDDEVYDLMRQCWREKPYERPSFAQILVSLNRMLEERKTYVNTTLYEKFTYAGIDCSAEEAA
# Chain of Cyclin-dependent kinase 1/cyclin B1 (Homo sapiens) (P06493 whole entry, looked up): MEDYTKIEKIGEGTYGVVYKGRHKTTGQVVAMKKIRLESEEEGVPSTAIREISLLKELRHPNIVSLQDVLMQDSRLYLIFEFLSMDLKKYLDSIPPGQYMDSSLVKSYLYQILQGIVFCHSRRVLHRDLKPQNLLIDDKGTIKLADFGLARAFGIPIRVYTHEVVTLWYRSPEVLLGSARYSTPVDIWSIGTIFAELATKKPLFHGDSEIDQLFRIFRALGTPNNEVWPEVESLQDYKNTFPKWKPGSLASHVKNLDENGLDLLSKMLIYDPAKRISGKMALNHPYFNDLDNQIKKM
# Chain of Cyclin-dependent kinase 1/cyclin B1 (Homo sapiens) (P14635 whole entry, looked up): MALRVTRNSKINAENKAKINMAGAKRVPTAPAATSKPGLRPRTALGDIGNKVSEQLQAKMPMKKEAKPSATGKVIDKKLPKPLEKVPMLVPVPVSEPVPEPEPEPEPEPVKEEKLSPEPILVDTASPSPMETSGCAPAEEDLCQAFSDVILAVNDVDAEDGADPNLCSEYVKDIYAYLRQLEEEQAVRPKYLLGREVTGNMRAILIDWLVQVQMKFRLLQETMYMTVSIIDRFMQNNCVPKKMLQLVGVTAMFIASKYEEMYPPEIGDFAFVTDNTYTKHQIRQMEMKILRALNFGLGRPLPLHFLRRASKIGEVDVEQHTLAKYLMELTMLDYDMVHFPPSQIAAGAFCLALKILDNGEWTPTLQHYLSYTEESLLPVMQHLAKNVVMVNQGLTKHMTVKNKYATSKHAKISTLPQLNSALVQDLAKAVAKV
# Chain of Ephrin type-A receptor 2 (Homo sapiens) (P29317 whole entry): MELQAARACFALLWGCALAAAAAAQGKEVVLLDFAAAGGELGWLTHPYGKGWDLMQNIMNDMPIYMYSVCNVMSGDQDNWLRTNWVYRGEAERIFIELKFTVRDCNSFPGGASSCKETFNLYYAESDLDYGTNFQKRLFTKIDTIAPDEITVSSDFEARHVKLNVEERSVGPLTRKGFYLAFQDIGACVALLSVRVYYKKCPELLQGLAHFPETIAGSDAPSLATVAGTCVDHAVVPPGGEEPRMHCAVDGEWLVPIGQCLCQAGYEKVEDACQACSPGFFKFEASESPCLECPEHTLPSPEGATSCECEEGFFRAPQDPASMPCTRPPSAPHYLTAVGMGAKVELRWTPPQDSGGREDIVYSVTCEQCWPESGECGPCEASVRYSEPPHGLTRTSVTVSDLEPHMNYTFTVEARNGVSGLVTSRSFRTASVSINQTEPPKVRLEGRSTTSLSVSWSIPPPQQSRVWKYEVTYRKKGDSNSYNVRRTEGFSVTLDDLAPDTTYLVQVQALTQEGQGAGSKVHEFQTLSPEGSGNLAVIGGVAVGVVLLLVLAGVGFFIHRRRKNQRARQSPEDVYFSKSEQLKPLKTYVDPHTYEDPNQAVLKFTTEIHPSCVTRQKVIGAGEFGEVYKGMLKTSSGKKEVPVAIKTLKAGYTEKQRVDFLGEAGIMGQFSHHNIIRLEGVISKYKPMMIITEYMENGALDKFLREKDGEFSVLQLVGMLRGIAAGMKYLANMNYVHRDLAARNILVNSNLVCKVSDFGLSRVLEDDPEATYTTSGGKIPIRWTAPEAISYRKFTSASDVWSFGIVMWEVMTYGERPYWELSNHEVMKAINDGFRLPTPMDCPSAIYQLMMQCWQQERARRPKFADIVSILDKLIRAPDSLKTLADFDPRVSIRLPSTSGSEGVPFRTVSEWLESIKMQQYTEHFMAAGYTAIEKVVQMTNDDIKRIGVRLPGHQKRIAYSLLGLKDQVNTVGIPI
# Chain of Casein kinase I isoform alpha (Homo sapiens) (P48729 2-337 limits assumed): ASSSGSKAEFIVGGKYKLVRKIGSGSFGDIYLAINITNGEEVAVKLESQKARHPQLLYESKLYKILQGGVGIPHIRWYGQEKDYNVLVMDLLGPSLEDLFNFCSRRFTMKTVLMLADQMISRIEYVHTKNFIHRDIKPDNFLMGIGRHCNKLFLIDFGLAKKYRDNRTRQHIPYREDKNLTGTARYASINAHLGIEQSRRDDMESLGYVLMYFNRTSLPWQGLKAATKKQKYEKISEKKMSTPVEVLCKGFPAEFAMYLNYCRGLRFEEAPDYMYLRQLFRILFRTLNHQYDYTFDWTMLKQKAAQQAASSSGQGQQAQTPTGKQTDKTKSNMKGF
# Chain of Mitogen-activated protein kinase 9 (Homo sapiens) (P45984 whole entry, looked up): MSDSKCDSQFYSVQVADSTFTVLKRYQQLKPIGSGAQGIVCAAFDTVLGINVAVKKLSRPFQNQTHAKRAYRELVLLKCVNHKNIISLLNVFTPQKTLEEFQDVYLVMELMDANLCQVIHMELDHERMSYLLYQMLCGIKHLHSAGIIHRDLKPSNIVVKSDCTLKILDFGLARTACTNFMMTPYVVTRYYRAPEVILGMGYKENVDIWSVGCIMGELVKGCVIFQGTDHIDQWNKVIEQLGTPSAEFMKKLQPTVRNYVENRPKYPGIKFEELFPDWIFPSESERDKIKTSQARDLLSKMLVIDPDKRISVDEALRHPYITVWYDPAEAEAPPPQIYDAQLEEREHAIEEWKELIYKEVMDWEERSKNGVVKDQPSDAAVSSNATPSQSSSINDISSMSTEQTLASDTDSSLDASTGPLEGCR
structure (smiles),measurement,setting,value
CN1CCN(C(=O)C(C)(C)c2ccc(C(=O)Nc3cn4cc(-c5ccncc5)ccc4n3)cc2)CC1 [T3-CLK],viability at 10 µM,[1],87.3%
same,inhibition,[2],94%
same,inhibition,[3],4%
same,inhibition,[4],8%
same,inhibition,[5],-1%
same,inhibition,[6],-3%
same,inhibition,[7],-4%
same,inhibition,[8],4%
same,inhibition,[9],-2%
same,inhibition,[10],-7%
same,inhibition,[11],1%
same,inhibition,[12],1%
same,inhibition,[13],-1%
same,inhibition,[14],25%
same,inhibition,[15],12%
same,inhibition,[16],-2%
same,inhibition,[17],4%
same,inhibition,[18],0%
same,Activity,[19],34.8%
same,Activity,[20],28.1%
same,Activity,[21],28.4%
same,Activity,[22],2.8%
same,Activity,[23],11.4%
same,Activity,[24],68.1%
same,Activity,[25],20.4%
same,Activity,[26],20.9%
same,Activity,[27],19%
same,Activity,[28],37.7%
same,Activity,[29],41%
same,"remaining at 24 h, 5.38 µM",[30],98.8%
same,inhibition,[31],Dose-Dependent Effect
same,inhibition,[32],Dose-Dependent Effect
